Assay [1] deals with T1, Hepatocyte nuclear factor 4-alpha (Homo sapiens) (UniProt P41235).
T1 sequence (whole entry): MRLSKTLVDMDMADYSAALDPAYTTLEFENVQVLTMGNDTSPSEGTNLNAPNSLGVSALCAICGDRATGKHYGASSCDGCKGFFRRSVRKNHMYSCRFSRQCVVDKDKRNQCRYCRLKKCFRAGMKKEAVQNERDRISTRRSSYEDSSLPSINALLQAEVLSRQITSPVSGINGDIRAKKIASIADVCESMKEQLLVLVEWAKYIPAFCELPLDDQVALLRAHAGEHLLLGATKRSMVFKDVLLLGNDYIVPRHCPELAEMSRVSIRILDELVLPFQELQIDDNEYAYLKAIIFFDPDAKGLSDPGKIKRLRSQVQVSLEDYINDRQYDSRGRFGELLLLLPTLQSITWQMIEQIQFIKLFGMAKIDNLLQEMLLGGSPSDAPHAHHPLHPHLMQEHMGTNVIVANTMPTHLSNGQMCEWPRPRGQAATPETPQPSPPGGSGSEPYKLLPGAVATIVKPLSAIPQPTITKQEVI
The assay is described as follows: Inhibition of HNF4alpha mRNA expression in human HepG2 cells after 24 hrs by real-time RT-PCR.

The target of assay [2] is T1, Hepatocyte nuclear factor 4-alpha (Homo sapiens). The experiment in a line: Inhibition of HNF4alpha mRNA expression in human HepG2 cells after 24 hrs by RT-PCR analysis. The format is cell-based. Conditions: in the assay text read “after 48 hrs” for “after 24 hrs”. In a few lines: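 HepG2 cells were grown in DMEM with 5% FBS at 37 °C and transfected with siRNA using a transfection reagent. After 24 h at 37 °C, the medium was changed to DMEM with 10% FBS and cells were incubated a further 24 h. Total RNA was reverse-transcribed for real-time PCR (40 cycles). HNF4α mRNA was normalized to GAPDH by ΔΔCt and expressed relative to nonsense control siRNA, using the mean Ct of duplicate PCRs from independent cells.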

The structures appear in SMILES notation. The source made the active and inactive calls. No cut-off for these calls is given here.

Consider `Cc1cn([C@H]2C[C@H](OP(=O)(O)OC[C@H]3O[C@@H](n4cc(C)c(=O)[nH]c4=O)C[C@@H]3O)[C@@H](COP(=O)(O)O[C@@H]3[C@H](O)[C@@H](COP(=O)(O)O[C@H]4[C@@H](O)[C@H](n5cnc6c(N)ncnc65)O[C@@H]4COP(=O)(O)O[C@H]4[C@@H](O)[C@H](n5ccc(N)nc5=O)O[C@@H]4COP(=O)(O)O[C@H]4[C@@H](O)[C@H](n5cnc6c(N)ncnc65)O[C@@H]4COP(=O)(O)O[C@@H]4[C@H](O)[C@@H](COP(=O)(O)O[C@@H]5[C@H](O)[C@@H](COP(=O)(O)O[C@H]6[C@@H](O)[C@H](n7ccc(=O)[nH]c7=O)O[C@@H]6COP(=O)(O)O[C@@H]6[C@H](O)[C@@H](COP(=O)(O)O[C@@H]7[C@H](O)[C@@H](COP(=O)(O)O[C@H]8[C@@H](O)[C@H](n9ccc(=O)[nH]c9=O)O[C@@H]8COP(=O)(O)O[C@@H]8[C@H](O)[C@@H](COP(=O)(O)O[C@H]9[C@@H](O)[C@H](n%10ccc(N)nc%10=O)O[C@@H]9COP(=O)(O)O[C@@H]9[C@H](O)[C@@H](COP(=O)(O)O[C@H]%10[C@@H](O)[C@H](n%11ccc(=O)[nH]c%11=O)O[C@@H]%10COP(=O)(O)O[C@@H]%10[C@H](O)[C@@H](COP(=O)(O)O[C@H]%11[C@@H](O)[C@H](n%12cnc%13c(N)ncnc%13%12)O[C@@H]%11COP(=O)(O)O[C@H]%11[C@@H](O)[C@H](n%12ccc(N)nc%12=O)O[C@@H]%11COP(=O)(O)O[C@@H]%11[C@H](O)[C@@H](COP(=O)(O)O[C@H]%12[C@@H](O)[C@H](n%13cnc%14c(=O)[nH]c(N)nc%14%13)O[C@@H]%12COP(=O)(O)O)O[C@H]%11n%11cnc%12c(=O)[nH]c(N)nc%12%11)O[C@H]%10n%10cnc%11c(=O)[nH]c(N)nc%11%10)O[C@H]9n9cnc%10c(=O)[nH]c(N)nc%109)O[C@H]8n8cnc9c(=O)[nH]c(N)nc98)O[C@H]7n7cnc8c(=O)[nH]c(N)nc87)O[C@H]6n6cnc7c(=O)[nH]c(N)nc76)O[C@H]5n5cnc6c(=O)[nH]c(N)nc65)O[C@H]4n4cnc5c(=O)[nH]c(N)nc54)O[C@H]3n3cnc4c(N)ncnc43)O2)c(=O)[nH]c1=O`, for which the outcome in assay [1] and in assay [2] was Active.
Consider `Cc1cn([C@H]2C[C@H](OP(=O)(O)OC[C@H]3O[C@@H](n4cc(CC(=O)NCCN(CCN)CCN)c(=O)[nH]c4=O)C[C@@H]3O)[C@@H](COP(=O)(O)O[C@H]3[C@@H](O)[C@H](n4ccc(N)nc4=O)O[C@@H]3COP(=O)(O)O[C@H]3[C@@H](O)[C@H](n4ccc(N)nc4=O)O[C@@H]3COP(=O)(O)O[C@@H]3[C@H](O)[C@@H](COP(=O)(O)O[C@H]4[C@@H](O)[C@H](n5ccc(=O)[nH]c5=O)O[C@@H]4COP(=O)(O)O[C@H]4[C@@H](O)[C@H](n5ccc(N)nc5=O)O[C@@H]4COP(=O)(O)O[C@H]4[C@@H](O)[C@H](n5cnc6c(N)ncnc65)O[C@@H]4COP(=O)(O)O[C@H]4[C@@H](O)[C@H](n5ccc(N)nc5=O)O[C@@H]4COP(=O)(O)O[C@@H]4[C@H](O)[C@@H](COP(=O)(O)O[C@H]5[C@@H](O)[C@H](n6ccc(N)nc6=O)O[C@@H]5COP(=O)(O)O[C@H]5[C@@H](O)[C@H](n6cnc7c(N)ncnc76)O[C@@H]5COP(=O)(O)O[C@H]5[C@@H](O)[C@H](n6ccc(N)nc6=O)O[C@@H]5COP(=O)(O)O[C@H]5[C@@H](O)[C@H](n6ccc(N)nc6=O)O[C@@H]5COP(=O)(O)O[C@H]5[C@@H](O)[C@H](n6cnc7c(N)ncnc76)O[C@@H]5COP(=O)(O)O[C@H]5[C@@H](O)[C@H](n6ccc(N)nc6=O)O[C@@H]5COP(=O)(O)O[C@H]5[C@@H](O)[C@H](n6ccc(N)nc6=O)O[C@@H]5COP(=O)(O)O[C@H]5[C@@H](O)[C@H](n6ccc(=O)[nH]c6=O)O[C@@H]5COP(=O)(O)O[C@@H]5[C@H](O)[C@@H](COP(=O)(O)O[C@H]6[C@@H](O)[C@H](n7ccc(=O)[nH]c7=O)O[C@@H]6COP(=O)(O)O[C@H]6[C@@H](O)[C@H](n7ccc(=O)[nH]c7=O)O[C@@H]6COP(=O)(O)O)O[C@H]5n5cnc6c(=O)[nH]c(N)nc65)O[C@H]4n4cnc5c(=O)[nH]c(N)nc54)O[C@H]3n3cnc4c(=O)[nH]c(N)nc43)O2)c(=O)[nH]c1=O`, for which the outcome in assay [1] and in assay [2] was Active.
